Data as given in ChEMBL document CHEMBL1909587, “Design, synthesis and biological study of novel pyrido[2,3-d]pyrimidine as anti-proliferative CDK2 inhibitors” (Eur J Med Chem, 2011).

Key:
HCT116 (Homo sapiens) = test: Growth inhibition of human HCT116 cells after 2 days by SRB assay; settings: HCT116, 48 h
[1] = molecular target: Epidermal growth factor receptor (Homo sapiens, UniProt P00533); test: Inhibition of human EGFR
Procedure, shortened: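 Kinase activity measured with the C-terminal human EGFR tyrosine kinase domain; IC50 taken as the inhibitor concentration giving 50% inhibition.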

[2] = molecular target: Cyclin-dependent kinase 2/cyclin A (Homo sapiens, UniProt P24941); test: Inhibition of CDK2/cyclin A expressed in baculovirus infected insect Sf21 cells using [gamma-P32]ATP and histone H1 as substrate after 10 mins by radiometric assay
A-431 = test: Growth inhibition of human A431 cells after 2 days by SRB assay; type: functional; settings: A-431, 48 h
Procedure, shortened: (§1)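 Cells kept in RPMI 1640 with 10% FBS at 37 °C, 5% CO2; 1000 cells/well plated, compounds added next day at various concentrations for two days. Fixed with 4% formalin, stained with 0.1% sulforhodamine B, dye eluted in 0.1 M Tris/HCl pH 8.0, absorbance at 520 nm. Triplicate, averaged; 0% = treatment-time absorbance, 100% = untreated two-day growth; GI50 = 50% growth inhibition.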

SNU-638 = test: Growth inhibition of human SNU638 cells after 2 days by SRB assay; type: functional; settings: SNU-638, 48 h
Procedure, shortened: as §1

[3] = Inhibition of CDK4/cyclin D expressed in baculovirus infected insect Sf21 cells using [gamma-P32]ATP and histone H1 as substrate after 10 mins by radiometric assay
Procedure, shortened: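 20 µL reactions in 50 mM Tris-HCl with 10 µM ATP, 0.2 µCi [γ-32P]ATP, 10 mM MgCl2, 5 mM DTT, 4 µg histone H1 substrate; 10 min with inhibitor, stopped with 30% phosphoric acid. Spotted on P81 paper, washed five times in 10 mM Tris-HCl pH 8.0/0.1 M NaCl, radioactivity imaged; IC50 = concentration giving 50% inhibition.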

Chain of Epidermal growth factor receptor (P00533 whole entry, the tested form may be a part): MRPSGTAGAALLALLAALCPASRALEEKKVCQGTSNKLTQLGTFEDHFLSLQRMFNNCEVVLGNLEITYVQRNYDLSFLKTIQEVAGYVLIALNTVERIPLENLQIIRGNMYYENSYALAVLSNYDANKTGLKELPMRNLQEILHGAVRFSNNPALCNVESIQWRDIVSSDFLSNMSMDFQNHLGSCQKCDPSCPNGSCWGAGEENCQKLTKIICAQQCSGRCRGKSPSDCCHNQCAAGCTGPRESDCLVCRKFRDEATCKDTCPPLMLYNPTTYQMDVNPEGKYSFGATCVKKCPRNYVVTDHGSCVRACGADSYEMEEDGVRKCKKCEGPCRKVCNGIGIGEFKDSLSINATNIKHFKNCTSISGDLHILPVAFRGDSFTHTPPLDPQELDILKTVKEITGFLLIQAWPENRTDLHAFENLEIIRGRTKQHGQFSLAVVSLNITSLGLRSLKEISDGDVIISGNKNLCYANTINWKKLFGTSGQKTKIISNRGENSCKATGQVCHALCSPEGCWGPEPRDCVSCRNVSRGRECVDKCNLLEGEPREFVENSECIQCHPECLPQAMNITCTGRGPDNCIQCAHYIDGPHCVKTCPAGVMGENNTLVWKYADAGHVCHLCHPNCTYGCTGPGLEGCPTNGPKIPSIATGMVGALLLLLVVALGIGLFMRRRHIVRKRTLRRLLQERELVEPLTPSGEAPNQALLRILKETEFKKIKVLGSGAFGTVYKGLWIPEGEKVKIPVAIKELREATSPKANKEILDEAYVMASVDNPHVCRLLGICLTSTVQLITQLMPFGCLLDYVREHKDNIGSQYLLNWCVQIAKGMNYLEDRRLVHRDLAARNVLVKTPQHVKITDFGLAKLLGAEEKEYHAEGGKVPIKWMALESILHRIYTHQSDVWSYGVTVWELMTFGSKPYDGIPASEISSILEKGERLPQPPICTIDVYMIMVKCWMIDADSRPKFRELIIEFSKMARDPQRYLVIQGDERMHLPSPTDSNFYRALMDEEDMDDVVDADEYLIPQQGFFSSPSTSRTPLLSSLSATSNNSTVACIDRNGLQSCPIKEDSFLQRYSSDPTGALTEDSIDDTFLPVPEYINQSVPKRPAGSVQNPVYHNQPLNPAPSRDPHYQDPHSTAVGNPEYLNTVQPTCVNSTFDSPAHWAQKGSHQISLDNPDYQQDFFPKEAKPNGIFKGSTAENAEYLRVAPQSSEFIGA

Compound | GI50 (HCT116 (Homo sapiens)) [µM] | IC50 [1] [µM] | IC50 [2] [µM] | GI50 (A-431) [µM] | GI50 (SNU-638) [µM] | IC50 [3] [µM]
Cc1c(C#N)c(NCCO)nc2nc(NCCO)nc(N)c12 | 20.1 | 47.9 | 3.8 | 31.9 | 18.2 | 10
Cn1cnc2c(NCc3ccccc3)nc(NCCO)nc21 [OLOMOUCINE] | 12.1 |  |  | 16.6 | 16.6 | 45
CC[C@H](CO)Nc1nc(NCc2ccccc2)c2ncn(C(C)C)c2n1 [SELICICLIB] |  |  |  |  |  | 15
N#Cc1cc2c(N)nc(NCCO)nc2nc1Nc1ccc(S(N)(=O)=O)cc1 | 48.2 | > 100 | 0.9 | 36.3 | 35.8 | 120
Nc1scc2c1c(Nc1ccc(S(N)(=O)=O)cc1)nc1nc(NCCO)nc(N)c12 | 47.7 | > 100 | 8.1 | 21.9 | 26.1 | 44
N#Cc1cc2c(N)ncnc2nc1Nc1ccc(S(N)(=O)=O)cc1 | 19.3 | > 100 | 0.3 | 7.8 | 7.57 | 13
Cc1c(C#N)c(Nc2ccc(S(N)(=O)=O)cc2)nc2ncnc(N)c12 | 16.6 | > 100 | 10 | 2.94 | 6.2 | 16
Cc1c(C#N)c(Nc2ccc(S(N)(=O)=O)cc2)nc2nc(NCCO)nc(N)c12 | 38.2 | > 100 | 3.1 | > 100 | 17.1 | 95

Continued by falling GI50 (HCT116 (Homo sapiens)), values first:

GI50 (HCT116 (Homo sapiens)) [µM] | IC50 [1] [µM] | IC50 [2] [µM] | GI50 (A-431) [µM] | GI50 (SNU-638) [µM] | Compound | IC50 [3] [µM]
11.4 | 66.1 | 0.09 | 4.6 | 2.57 | Nc1scc2c1c(NCCO)nc1nc(NCCO)nc(N)c12 | > 48
10.9 | > 100 | 6.3 | 6.25 | 7.95 | N#Cc1cc2c(N)nc(NCCO)nc2nc1NCCO | 28
8.89 | 29.5 | 36.3 | 3.94 | 2.56 | Nc1scc2c1c(Nc1ccc(S(N)(=O)=O)cc1)nc1ncnc(N)c12 | > 120
6.46 | > 100 | 0.5 | 54.3 | 18.3 | Nc1scc2c1c(NCCO)nc1ncnc(N)c12 | 29
4.5 | 93.3 | 29.5 | 26.6 | 20.8 | N#Cc1cc2c(N)ncnc2nc1NCCO | > 200
4.1 | > 100 | 29.5 | 5.06 | 2.58 | Cc1c(C#N)c(NCCO)nc2ncnc(N)c12 | 36
0.13 |  |  | 0.18 |  | COc1cccc2c1C(=O)c1c(O)c3c(c(O)c1C2=O)C[C@@](O)(C(=O)CO)C[C@@H]3O[C@H]1C[C@H](N)[C@H](O)[C@H](C)O1 [DOXORUBICIN] | 
